Compounds with a hit are over-represented: about 2.6% of the library has one in this group of screens.
UCH37 DUB inh = human UCH37 deubiquitinating enzyme inhibition | purified proteasome/UCH37, Ub-AMC cleavage fluorescence | 330,000 compounds, 0.33% hits | AID 588478 | inhibition, % (test concentration not listed) | Q9Y5K5;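 active = mean inhibition over replicate wells above about 20%, limit read from the data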;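 also: 0% = compound-free wells with enzyme and 100% = wells lacking proteasome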
Target sequence (Q9Y5K5 whole entry, looked up): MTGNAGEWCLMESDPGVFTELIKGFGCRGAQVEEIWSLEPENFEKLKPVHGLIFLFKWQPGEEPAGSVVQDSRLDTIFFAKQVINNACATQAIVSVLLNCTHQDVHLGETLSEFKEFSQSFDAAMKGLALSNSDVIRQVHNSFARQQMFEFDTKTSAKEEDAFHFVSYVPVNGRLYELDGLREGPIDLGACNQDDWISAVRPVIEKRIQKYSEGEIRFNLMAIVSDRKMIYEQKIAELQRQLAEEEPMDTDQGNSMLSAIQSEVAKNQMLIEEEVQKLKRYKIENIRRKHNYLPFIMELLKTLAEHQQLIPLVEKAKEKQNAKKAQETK
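Material: Human UCH37 enzyme supplied as purified proteasome complex | Schedule: 30 min compound-proteasome preincubation then 25 min substrate reaction, room temperature | Detection: AMC fluorescence from Ub-AMC cleavage, excitation 355 nm, emission 460 nm | Benchmarks: Wells without proteasome as full block, compound-free enzyme plus substrate as uninhibited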
SENP6 inh = blocks the human protease SENP6. inhibition, % at 10 µM. AID 2599. 330,000 compounds, 1.8% hits. Recombinant SENP6 catalytic domain, aminoluciferin luminescence. Q9GZR1;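 active = inhibition above about 50% at the single tested dose, limit read from the data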;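 also: plate controls were DMSO wells with enzyme for no effect and DMSO wells lacking enzyme for full effect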
SENP8 block-1 = SENP8 (human) protease inhibition. recombinant SENP8, Nedd8 substrate fluorescence. inhibition, % at 20 µM. 360,000 compounds, 0.64% hits. AID 602440; in the data active = inhibition mostly above about 40%, no sharp cut-off; inactive = mostly below about 27%
SENP7 inh = SENP7 protease inhibition; Q9BQF6; recombinant SENP7, Z-RLRGG-aminoluciferin luminescence, 40 min; inhibition, % at 5 µM; 330,000 compounds, 1.5% hits; AID 434973;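 active = inhibition above about 50% at the single test dose, limit read from the data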;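 also: plate controls were DMSO with enzyme for no effect and no enzyme buffer wells for full effect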
SENP8 block-2 = blocks the human protease SENP8; Q96LD8; purified SENP8, Z-RLRGG-aminoluciferin cleavage, luminescence; inhibition, % at 10 µM; 330,000 compounds, 1.2% hits; in the data active = inhibition above about 50%
SENP1 inh = blocks the human SENP1 SUMO protease catalytic domain; inhibition, % at 10 µM; Q9P0U3; 360,000 compounds, 0.21% hits; recombinant SENP1 catalytic domain, CyPet-SUMO1-YPet FRET cleavage;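 active = inhibition at least 30% at 10 µM, raw YFP signal under a set limit, fluorescence ratio 0.5 to 1.5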;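 also: 0% = enzyme with DMSO and 100% = no enzyme wells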
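Compound: 10 µM single point, 0.5% DMSO; Test system: hSENP1 catalytic domain, recombinant; Timing: 50 min reaction at room temperature; Technique: FRET, CFP and YFP emission; Control set: no-enzyme wells low, DMSO-plus-enzyme wells high control.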
SENP8 conf = human SENP8 inhibition, confirmed. 6,200 compounds, 40% hits. inhibition, % at 12.5 µM. shares compounds with SENP7 inh. Recombinant SENP8, Z-RLRGG-aminoluciferin luminescence, 60 min;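 active = mean inhibition across replicates above about 50%, limit read from the data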
SENP6 conf = human SENP6 inhibition, confirmed; recombinant SENP6, Z-RLRGG-aminoluciferin luminescence; 6,200 compounds, 58% hits; inhibition, % at 12.5 µM; shares compounds with SENP7 inh
SENP7 conf = human SENP7 inhibition, confirmed; shares compounds with SENP7 inh; recombinant SENP7, Z-RLRGG-aminoluciferin luminescence, 40 min; inhibition, % at 12.5 µM; 6,200 compounds, 69% hits; AID 488917
Casp3 select = selectivity test for SENP inhibitors: human caspase-3 inhibition; inhibition, % at 12.5 µM; shares compounds with SENP7 inh; purified caspase-3, Z-DEVD-aminoluciferin luminescence, 60 min; 6,200 compounds, 60% hits;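 active = mean inhibition above about 50%, limit read from the data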;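 also: plate controls were enzyme with DMSO for no effect and wells without caspase-3 for full effect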
Target sequence (P42574 28-227 limits assumed): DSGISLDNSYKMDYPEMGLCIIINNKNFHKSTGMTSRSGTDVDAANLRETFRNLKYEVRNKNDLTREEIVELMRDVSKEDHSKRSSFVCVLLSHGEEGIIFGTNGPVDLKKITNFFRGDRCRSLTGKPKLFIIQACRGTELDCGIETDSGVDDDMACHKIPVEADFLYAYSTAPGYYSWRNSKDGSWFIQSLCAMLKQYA
SENP luc ctr = luminescence interference (SENP counter-screen); Pre-incubated SENP8/Z-RLRGG-aminoluciferin, luciferase luminescence interference; 6,200 compounds, 39% hits; inhibition, % at 12.5 µM; shares compounds with SENP7 inh;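 active = mean inhibition above about 50% when retested at one dose, limit read from the data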;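 also: plate controls were DMSO wells with completed reaction for no effect and substrate without enzyme for full effect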
* hit, by the source's call; . = not tested or not shown.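 The calls were made as follows, unless noted: active = mean inhibition above about 50% in the one-dose retest (limit read from the data); inactive = the rest.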

SMILES | UCH37 DUB inh | SENP6 inh | SENP8 block-1 | SENP7 inh | SENP8 block-2 | SENP1 inh | SENP8 conf | SENP6 conf | SENP7 conf | Casp3 select | SENP luc ctr
CCOC(=O)c1c(C)[nH]c(C(=O)OCC(=O)c2ccccc2)c1C | -0.2 | 51.0* | -7.3 | 39.0 | 42.2 | 0.8 | 46.1 | 43.5 | 76.1* | 34.7 | 17.2
O=C(Oc1ccccc1)N1CCOCC1 | 3.9 | 13.1 | 2.9 | -2.3 | -4.0 | 1.6 | . | . | . | . | .
CC(/C=N/Nc1nnc2c(n1)[nH]c1ccccc12)=C\c1ccco1 | . | 6.5 | 10.9 | 82.8* | -2.6 | 0.2 | 3.4 | -1.4 | -3.3 | -1.2 | -1.7
COC(=O)C=c1sc2ncnn2c1=O | 0.1 | . | . | . | . | . | . | . | . | . | .
N/C(=N\OCc1ccccc1)c1nonc1N | . | 61.1* | 22.4 | 68.5* | 55.3* | 0.5 | 61.8* | 60.7* | 89.0* | 83.4* | 71.6*
Cc1ccc(N=Nc2ccc(O)cc2)c(Br)c1 | 7.6 | 63.7* | 16.3 | 20.4 | 55.8* | 3.3 | 73.9* | 72.6* | 86.0* | 22.8 | 69.0*
N#C/C(=C/c1ccc(N2CCCCC2)o1)C(=O)Nc1ccc(Cl)cc1 | 0.0 | 13.0 | 37.6 | -1.1 | -1.1 | -24.2 | . | . | . | . | .
Oc1ccc(-c2nc3ccccc3s2)cc1 | -59.7 | 97.6* | -437.4 | 99.3* | 96.1* | -4.8 | 98.6* | 99.1* | 102.0* | 95.3* | 95.3*
O=C(O)/C=C/c1ccc(O)c(O)c1 | 2.8 | -0.7 | -21.7 | -4.4 | 1.8 | -13.7 | . | . | . | . | .
CC(=O)N1CCc2cc([N+](=O)[O-])ccc21 | 12.7 | . | 31.2 | . | . | 2.5 | . | . | . | . | .
Fc1cccc(/C=N/Nc2nncc3ccccc23)c1 | . | 92.2* | 19.1 | 95.5* | 89.8* | 3.7 | 78.2* | 94.1* | 98.2* | 88.6* | 60.8*
O=C(Oc1ccc(OC(=O)N2CCOCC2)cc1)c1ccccc1 | 1.2 | 38.3 | 21.9 | 55.5* | 26.4 | 2.6 | -19.9 | 18.9 | 71.8* | 47.1 | -2.1
O=C1c2ccccc2C(=O)C1(CO)c1ccccc1 | 2.8 | 56.1* | 18.1 | 14.8 | 30.6 | 0.7 | 38.4 | 50.4* | 82.0* | 77.4* | 48.1
Cc1csc(NC(=O)c2cc3ccccc3o2)n1 | 2.4 | 84.7* | -64.5 | 89.7* | 78.8* | -19.3 | 85.7* | 82.2* | 97.1* | 90.3* | 86.3*
CC(=NNC(=O)c1cccs1)c1ccco1 | 6.5 | . | . | . | . | . | . | . | . | . | .
Cc1ccc(C(=O)Nc2ccc3c(c2)OCO3)cc1 | 2.8 | 69.3* | 21.0 | 2.6 | 49.8 | -0.6 | 68.4* | 67.8* | 90.5* | 82.8* | 19.8
O=C(Oc1ccc(-c2ccccc2)cc1)N1CCCCC1 | 4.4 | 53.4* | -0.3 | 32.7 | 18.5 | 0.2 | -3.6 | -5.1 | -5.6 | -2.4 | -4.0
Cc1cccc(-n2ncc3c(N4CCOCC4)ncnc32)c1 | 4.7 | 70.9* | 14.7 | 78.6* | 70.4* | 1.9 | 77.5* | 75.8* | 90.8* | 86.4* | 60.7*
Cc1ccsc1C=Nn1c(C2CCCCC2)n[nH]c1=S | 4.9 | . | . | . | . | . | . | . | . | . | .
O=[N+]([O-])c1ccc(/C=C/c2ccc3ccccc3n2)cc1 | 3.2 | 92.8* | 4.2 | 93.8* | 91.0* | 5.2 | 64.1* | 77.8* | 93.6* | 77.9* | 13.8
CC12CCC(C(=O)N(CSC(=S)NN=Cc3ccccc3Cl)C1=O)C2(C)C (stereo not drawn) | 7.0 | . | . | . | . | . | . | . | . | . | .
Cc1nn2cc(-c3ccc(Cl)cc3)nc2s1 | 5.2 | 81.5* | 11.4 | 86.9* | 54.3* | -1.9 | -4.3 | 2.9 | 25.5 | 23.7 | 3.7
O=C(Cc1ccc(Br)cc1)c1ccc(O)cc1O | -3.8 | 20.4 | 8.1 | -6.8 | 12.0 | 1.6 | . | . | . | . | .
